# Assay outcomes from PubChem.
# E-selectin induc: E-selectin induction on HUVECs | P16581 | HUVEC E-selectin immunofluorescence imaging; normalized: neutral wells 0, TNF-alpha wells 100 | activation, % at 7.58 µM | 0.37% of 260,000 active | AID 686992;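 active = mean E-selectin-positive cell signal at least 10% of the positive control, reached in at least 60% of replicates, without over 20% cell loss; inconclusive = no rule given, readout overlaps actives, possibly toxicity-flagged; inactive = the rest, including those meeting only one limit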
# Target sequence (P16581 whole entry, looked up): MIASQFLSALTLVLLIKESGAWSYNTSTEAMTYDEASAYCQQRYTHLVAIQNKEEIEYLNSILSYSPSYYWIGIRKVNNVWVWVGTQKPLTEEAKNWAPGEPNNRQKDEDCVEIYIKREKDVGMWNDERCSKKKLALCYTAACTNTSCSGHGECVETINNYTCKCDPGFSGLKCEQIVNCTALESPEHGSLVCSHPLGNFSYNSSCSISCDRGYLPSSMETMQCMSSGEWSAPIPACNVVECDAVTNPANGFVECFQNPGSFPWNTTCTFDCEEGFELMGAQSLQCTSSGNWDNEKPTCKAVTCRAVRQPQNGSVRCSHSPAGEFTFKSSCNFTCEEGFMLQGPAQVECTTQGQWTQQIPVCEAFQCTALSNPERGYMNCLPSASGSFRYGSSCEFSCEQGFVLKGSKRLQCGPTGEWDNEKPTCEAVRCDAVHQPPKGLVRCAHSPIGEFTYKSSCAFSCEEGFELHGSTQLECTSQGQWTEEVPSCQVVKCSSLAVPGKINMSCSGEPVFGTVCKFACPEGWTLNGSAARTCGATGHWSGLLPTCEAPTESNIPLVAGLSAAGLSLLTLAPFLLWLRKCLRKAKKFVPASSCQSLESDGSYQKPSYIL
#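 Test system: HUVEC; input: 3,000 HUVEC/well; measured by: immunofluorescence imaging; read-out: % PE-positive cells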
# CFTR F508del cor: correctors of CFTR F508del function in bronchial epithelial cells; CFBE cells, YFP halide quenching; stimulated with forskolin plus potentiator P3; % fluorescence drop versus neutral controls; activity (quench increase), % at 7.58 µM; 0.36% of 350,000 active; AID 720511;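 active = mean added fluorescence quench of at least 8% versus neutral control, with both replicates also reaching 8%; inconclusive = only one of the mean or replicate conditions met; inactive = mean below 8% and not both replicates reaching 8%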;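 note: cells transiently co-express mutant CFTR-F508del with the halide-sensitive YFP; corrector assay measuring rescue of mutant channel to the surface after 24 h compound exposure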
# miR-122 sensor: miR-122 inhibition in Huh7 cells | Huh7 miR-122 Renilla luciferase sensor, 48 h; neutral wells = 0, positive control = 100 | activation (reporter increase), % at 12.5 µM | 0.3% of 340,000 active;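 active = mean replicate activation score at least 90 and every replicate individually at or above 90; inconclusive = only one of the two criteria met; inactive = neither criterion met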;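 note: higher luciferase means less miR-122 activity so hits act as miR-122 inhibitors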
# DENV2 CPE rescue: protects cells from dengue virus 2 cytopathic effect | DENV2-infected cells, cytopathic effect rescue, plate reader | CPE inhibition, % at 9.99 µM | 1.7% of 350,000 active; in the data active = CPE inhibition above about 20%, passing the limit was not always enough; inconclusive = no clear call, values can overlap the other calls; tested in BHK-21 cells;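 note: 0% = median of neutral control wells and 100% = median of positive control wells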
# INS-1E GSIS act: GLuc luminescence reporter in INS-1E cells, primary screen for activators of glucose-dependent secretion of insulin. INS-1E GLuc reporter insulin secretion, 2-3 h. activation, % at 16.6 µM. 0.61% of 370,000 active;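 active = lowest replicate activation of at least 40%, so every replicate reaches that level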;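 note: 0% = median of neutral control wells and 100% = median of IBMX positive control wells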
# ERAP1 inh: ERAP1 (human) enzyme inhibition | Q9NZ08 | recombinant ERAP1, Leu-AMC fluorescence, 60 min | inhibition, % at 10.7 µM | 0.15% of 340,000 active | AID 652197;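 active = mean replicate inhibition of at least 30%, or all replicates individually reaching that 30% level; inactive = mean below 30% and not every replicate reaching it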;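 note: 0% = neutral control wells and 100% = L-leucinethiol positive control wells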
# An asterisk follows results filed as active; u = inconclusive; x = no result given; [ ] = dose if it differs, or a comment. Only some compounds are listed: those with a hit (about 2.6% of all), similar ones and a draw of the others.
SMILES,E-selectin induc,CFTR F508del cor,miR-122 sensor,DENV2 CPE rescue,INS-1E GSIS act,ERAP1 inh
CN1C[C@@H]2[C@H](c3ccccc31)[C@@H](CO)N2C(=O)C1CCCCC1,6,0,-8[16.7 µM],-2,0,0
CN1CCCCCC1C(=O)N1CCC(N2CCC(C(=O)N3CCOCC3)CC2)CC1 (stereo not drawn),1,-1,-2,1,49*,-1
Cc1nn(C)c(C)c1/C=C/C(=O)O,x,13*,-5,5,-2,3
C/C=C/c1ccc([C@H]2[C@@H](CO)N(c3nc(-c4ccccc4)cs3)[C@H]2C#N)cc1,0,1,x,u,4,-1
OC[C@@H]1[C@@H](c2ccc(-c3ccccc3)cc2)[C@H]2CN(CCC(F)(F)F)CCCCN12,0,-4,1[16.7 µM],20*,4,0
CC(=O)OC1CCC2(C)C(CCC3C2CC(=NO)C2(C)C(C(C)OC(C)=O)CCC32)C1 (stereo not drawn),0,-1,11,0,-16,0
O=C(N[C@@H]1CC[C@@H](CCn2cc(C3(O)CCCC3)nn2)O[C@H]1CO)C1CCCC1,0,-2,2[16.7 µM],21*,10,1
CN1c2ccc(C#Cc3cccnc3)cc2[C@@H]2[C@@H](CCN2C(=O)CN2CCOCC2)[C@H]1CO,0,1,-8[16.7 µM],10,12,x
COc1ccc2c3c(n(C)c2c1)[C@H](CO)N(C(=O)CN1CCOCC1)CC31CN(C(=O)CC2CC2)C1,0,0,x,-10,10,-1
Cc1noc(C)c1NC(=O)N(C)C[C@H]1Oc2cc(C#CCC3CCCC3)ccc2S(=O)(=O)N([C@@H](C)CO)C[C@@H]1C,0,10*,19[16.7 µM],-4,-4,-2
CCc1nnc(NS(=O)(=O)c2ccc(NC(=O)c3ccccc3)cc2)s1,1,-1,18,x,6,x
COc1ccc(-c2ccc(=O)n(CC(=O)Nc3cccc(O)c3)n2)cc1OC,x,x,x,x,117*,x
C=CCn1c(C)nnc1SCC(=O)NC1CC1,0,2,0,93*,-5,0
CN1c2ccc(C#Cc3cccnc3)cc2[C@H]2[C@H](CCN2C(=O)c2cccnc2)[C@@H]1CO,0,1,-1[16.7 µM],-5,-3,3
Cc1ccc(Nc2c(-c3ccco3)nc3ccccn23)cc1,-1,1,-1,75*,x,1
CCC(=O)N1C[C@@H]2[C@H](c3ccccc31)[C@H](CO)N2Cc1ccccc1OC,0,-1,19[16.7 µM],35*,0,1
CCCc1ccc(C(=O)NNc2ccccc2F)cc1,55*,-2,x,-10,12,x
CC(C)C[C@@H]1NC(=O)[C@H]2C[C@@H](C(=O)NCCCCCN)[C@@H](c3cccc(OCCO)c3)N2C1=O,x,-1,x,32*,x,4
COc1ccc(-c2csc(NC(=S)NC(=O)/C=C/c3ccco3)n2)cc1Br,0,9.4*,-5,-4,x,x
C[C@H](CO)N1C[C@H](C)[C@H](CN(C)Cc2ccc(C(F)(F)F)cc2)Oc2ccc(NC(=O)NC3CCCCC3)cc2CC1=O,1,1,5[16.7 µM],10,-12,0
Cc1ccc(NS(=O)(=O)c2cccc3nsnc23)cc1,x,-1,x,-4,-42,-5
COc1ccc(C)cc1NCc1cc(=O)oc2cc(-c3ccccc3)c(O)cc12,x,x,3,x,107*,x
CCCN1CCN(C(=O)c2ccc(CS(=O)c3ccc(Br)cc3)o2)CC1 (stereo not drawn),x,0,-3,-1,11,6
Cc1ccc(NC(=O)CSCC(=O)Nc2nnc(C)s2)cc1,x,5,-1,-7,47*,1
COC(=O)[C@H]1CN(C(=O)c2ccccc2)C(=O)N1,x,-2,-2,25*,1,1
SMILES,E-selectin induc,CFTR F508del cor,miR-122 sensor,DENV2 CPE rescue,INS-1E GSIS act,ERAP1 inh
O=c1c2ccccc2sn1-c1cc(S(=O)(=O)N2CCOCC2)ccc1N1CCCC1,x,x,-6,x,x,x
CC(=O)c1ccc(OCCCC(=O)Nc2cc(Cl)ccc2-n2cncn2)cc1,-1,-2,x,56*,22,-2
Cc1ccc(-c2nnn(CC(=O)N(CC(=O)NC3CCCCC3)c3cnc4ccccc4c3)n2)o1,x,x,0,x,x,x
CCOC(=O)c1ccc(N(C(=O)c2ccco2)C(C(=O)NC2CCCCC2)c2ccncc2)cc1 (stereo not drawn),35*,0,-1,1,2,-3
CCOC(=O)c1cnc2cc(F)c(F)cc2c1N1CCOCC1,0,0,-5,6,13,-1
COC(=O)C[C@H]1CC[C@@H](NC(=O)c2ccccc2)[C@H](CO)O1,0,0,x,-8,7,1
C[C@@H]1CN([C@H](C)CO)S(=O)(=O)c2ccc(Br)cc2O[C@H]1CN(C)C(=O)C1CCC1,1,1,-1[16.7 µM],x,-11,x
CN(C)c1ccc(C=c2c3ccccc3n3c2c2ccccc2[n+]3C)cc1,x,-10,x,-5,x,5
Cc1nc(CCNC(=O)CC2C(=O)NCCN2CC(C)C)nc2c1CCC2 (stereo not drawn),0,-2,5,44*,1,3
COc1ccc(S(=O)(=O)N(C)C[C@@H]2Oc3ccc(NC(=O)Nc4ccc(F)cc4)cc3C(=O)N([C@@H](C)CO)C[C@H]2C)cc1,0,-2,2[16.7 µM],14,-19,3
CCOc1ccc(OCCC(=O)NNC(=O)c2nn(C)c(=O)c3ccccc23)cc1,0,1,x,-4,13,-1
C[C@@H]1CN([C@H](C)CO)C(=O)c2cc(NC(=O)c3ccncc3)ccc2O[C@H]1CN(C)S(=O)(=O)c1ccc(Cl)cc1,0,2,4[16.7 µM],11,2,2
COc1cccc(OC)c1C(=O)Nc1cc2c(cc1N1CCOCC1)n(C)c(=O)n2C,x,2,3,-5,369,1
